Columns and labels:
[1] = biological target: T1, Melanocortin receptor 5 (Homo sapiens, UniProt P33032); experiment: Agonist activity at EYFP-fused human MC5R expressed in HEK293 cells after 16 to 20 hrs by CRE-driven reporter assay; assay type: functional, cell-based
Procedure, shortened: (§1)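 HEK293 monoclonal lines carrying a single receptor/9×CRE-d2EYFP construct, selected with puromycin and FACS-sorted, kept in low-fluorescence DMEM. EYFP imaged with bright-field images, normalized to cell coverage, corrected for unstimulated cells and scaled to α-MSH maximum. Four-parameter fit constrained to minimum 0, at least three independent experiments.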

[2] = biological target: T2, Melanocortin receptor 4 (Homo sapiens, UniProt P32245); experiment: Agonist activity at EYFP-fused human MC4R expressed in HEK293 cells after 16 to 20 hrs by CRE-driven reporter assay; assay type: functional, cell-based
T2 sequence (P32245 whole entry, the tested form may be a part): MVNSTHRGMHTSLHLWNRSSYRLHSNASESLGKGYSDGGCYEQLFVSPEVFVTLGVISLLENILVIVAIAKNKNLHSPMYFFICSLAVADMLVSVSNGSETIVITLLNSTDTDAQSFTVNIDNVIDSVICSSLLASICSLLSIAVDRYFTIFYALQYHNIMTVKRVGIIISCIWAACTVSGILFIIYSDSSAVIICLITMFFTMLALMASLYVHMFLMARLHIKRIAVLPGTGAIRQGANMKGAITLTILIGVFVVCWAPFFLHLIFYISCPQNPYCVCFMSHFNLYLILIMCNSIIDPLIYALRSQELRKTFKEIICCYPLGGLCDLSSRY

[3] = biological target: T3, Melanocortin receptor 3 (Homo sapiens, UniProt P41968); experiment: Agonist activity at EYFP-fused human MC3R expressed in HEK293 cells after 16 to 20 hrs by CRE-driven reporter assay; assay type: functional, cell-based; procedure, shortened: as §1
T3 sequence (P41968 whole entry, the tested form may be a part): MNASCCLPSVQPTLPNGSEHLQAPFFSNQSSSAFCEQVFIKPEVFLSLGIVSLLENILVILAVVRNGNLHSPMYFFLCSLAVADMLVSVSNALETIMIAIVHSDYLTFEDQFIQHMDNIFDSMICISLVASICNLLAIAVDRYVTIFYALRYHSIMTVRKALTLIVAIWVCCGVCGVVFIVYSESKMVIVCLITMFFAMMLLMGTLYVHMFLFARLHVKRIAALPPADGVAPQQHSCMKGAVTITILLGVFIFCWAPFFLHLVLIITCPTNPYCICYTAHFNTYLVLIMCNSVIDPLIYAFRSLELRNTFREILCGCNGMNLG

[4] = biological target: T3, Melanocortin receptor 3; experiment: Agonist activity at EYFP-fused human MC3R expressed in HEK293 cells at 3000 nM after 16 to 20 hrs by CRE-driven reporter assay relative to alpha-MSH; assay type: functional, cell-based
Procedure, shortened: as §1, with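 “DMEM. Seeded at 50,000 cells/well and treated after 24 h for 16–20 h with 11-point 3-fold dilutions (3.3 μM to […]) in triplicate, vehicle 0.5% v/v DMSO.” for “DMEM.”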

[5] = biological target: T1, Melanocortin receptor 5; experiment: Agonist activity at EYFP-fused human MC5R expressed in HEK293 cells at 3000 nM after 16 to 20 hrs by CRE-driven reporter assay relative to alpha-MSH; assay type: functional, cell-based
Procedure, shortened: as §1, with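 “DMEM. Seeded at 50,000 cells/well and treated after 24 h for 16–20 h with 11-point 3-fold dilutions (3.3 μM to […]) in triplicate, vehicle 0.5% v/v DMSO.” for “DMEM.”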

[6] = biological target: T2, Melanocortin receptor 4; experiment: Agonist activity at EYFP-fused human MC4R expressed in HEK293 cells assessed as increase in cAMP accumulation after 30 mins by luminescent enzymatic complementation based assay; assay type: functional, cell-based
[7] = biological target: T1, Melanocortin receptor 5; experiment: Agonist activity at EYFP-fused human MC5R expressed in HEK293 cells after 16 to 20 hrs by CRE-driven reporter assay relative to alpha-MSH; assay type: functional, cell-based; procedure, shortened: as §1
[8] = biological target: T3, Melanocortin receptor 3; experiment: Agonist activity at EYFP-fused human MC3R expressed in HEK293 cells after 16 to 20 hrs by CRE-driven reporter assay relative to alpha-MSH; assay type: functional, cell-based; procedure, shortened: as §1
[9] = biological target: T2, Melanocortin receptor 4; experiment: Agonist activity at EYFP-fused human MC4R expressed in HEK293 cells assessed as increase in cAMP accumulation at 3000 nM after 30 mins by luminescent enzymatic complementation based assay relative to alpha-MSH; assay type: functional, cell-based
Procedure, shortened: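 MC4R-expressing HEK293 cells seeded at 50,000/well and switched after 24 h to HBSS with 500 μM IBMX. Ligand was added as 11-point series in triplicate for 30 min. Cells were lysed and incubated with enzyme fragments and substrate at room temperature in the dark for at least 4 h. Luminescence from enzyme complementation was background-corrected and normalized to the α-MSH maximum, with at least three independent experiments.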

[10] = biological target: T2, Melanocortin receptor 4; experiment: Agonist activity at EYFP-fused human MC4R expressed in HEK293 cells at 3000 nM after 16 to 20 hrs by CRE-driven reporter assay relative to alpha-MSH; assay type: functional, cell-based
Procedure, shortened: as §1, with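 “DMEM. Seeded at 50,000 cells/well and treated after 24 h for 16–20 h with 11-point 3-fold dilutions (3.3 μM to […]) in triplicate, vehicle 0.5% v/v DMSO.” for “DMEM.”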

[11] = organism: Homo sapiens; experiment: Selectivity ratio of EC50 for EYFP-fused human MC3R expressed in HEK293 cells to EC50 for EYFP-fused human MC4R expressed in HEK293 cells; assay type: cell-based

T1 sequence (P33032 whole entry, the tested form may be a part): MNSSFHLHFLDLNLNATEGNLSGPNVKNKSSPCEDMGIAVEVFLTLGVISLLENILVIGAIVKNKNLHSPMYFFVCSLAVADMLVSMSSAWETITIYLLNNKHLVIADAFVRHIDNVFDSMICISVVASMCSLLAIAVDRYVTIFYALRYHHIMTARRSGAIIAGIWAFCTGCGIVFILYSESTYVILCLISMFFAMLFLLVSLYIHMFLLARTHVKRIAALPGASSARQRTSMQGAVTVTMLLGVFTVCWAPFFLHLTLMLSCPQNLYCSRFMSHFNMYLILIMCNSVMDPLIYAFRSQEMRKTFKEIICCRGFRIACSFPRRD

CC(=O)N[C@@H](CCCNC(=N)N)C(=O)N[C@H]1CSSC[C@@H](C(N)=O)NC(=O)[C@H](Cc2c[nH]c3ccccc23)NC(=O)[C@H](CCCNC(=N)N)NC(=O)[C@@H](Cc2ccccc2)NC(=O)[C@H](Cc2c[nH]cn2)NC(=O)[C@@H](C)NC1=O
EC50 [1]: 110 nM

CSCC[C@H](NC(=O)[C@@H]1Cc2cn(nn2)C[C@H](NC(=O)[C@@H](N)CCCCN)C(=O)N[C@@H](Cc2cnc[nH]2)C(=O)N[C@H](C)C(=O)N[C@@H](CCCNC(=N)N)C(=O)N[C@@H](Cc2c[nH]c3ccccc23)C(=O)N1)C(=O)O
EC50 [1]: > 3000 nM
EC50 [2]: 112 nM
EC50 [3]: > 3000 nM
Emax [4]: 33%
Emax [5]: 8%
EC50 [6]: 943 nM

CSCC[C@H](NC(=O)[C@@H]1Cc2cn(nn2)C[C@H](NC(=O)[C@@H](N)CCCNC(=N)N)C(=O)N[C@@H](Cc2cnc[nH]2)C(=O)N[C@H](Cc2ccccc2)C(=O)N[C@@H](CCCNC(=N)N)C(=O)N[C@@H](Cc2c[nH]c3ccccc23)C(=O)N1)C(=O)O
Emax [7]: 85%
EC50 [1]: 752 nM
EC50 [2]: 11.4 nM
EC50 [3]: 291 nM
Emax [8]: 102%
EC50 [6]: 43.3 nM

CSCC[C@H](NC(=O)[C@@H]1Cc2cn(nn2)C[C@H](NC(=O)[C@H](C)N)C(=O)N[C@@H](Cc2cnc[nH]2)C(=O)N[C@H](Cc2ccccc2)C(=O)N[C@@H](CCCNC(=N)N)C(=O)N[C@@H](Cc2c[nH]c3ccccc23)C(=O)N1)C(=O)O
Emax [7]: 123%
EC50 [1]: 137 nM
EC50 [2]: 1.4 nM
EC50 [3]: 19.4 nM
Emax [8]: 111%
EC50 [6]: 2 nM

CC[C@@H](C)[C@H]1NC(=O)[C@H](Cc2cnc[nH]2)NC(=O)[C@@H](NC(=O)[C@@H](N)CCCCN)Cn2cc(nn2)C[C@@H](C(=O)N[C@@H](CCSC)C(=O)O)NC(=O)[C@H](Cc2c[nH]c3ccccc23)NC(=O)[C@H](CCCNC(=N)N)NC1=O
Emax [9]: 13%
EC50 [1]: > 3000 nM
EC50 [2]: > 3000 nM
EC50 [3]: > 3000 nM
Emax [4]: 0%
Emax [10]: 42%
Emax [5]: 0%
EC50 [6]: > 3000 nM

CSCC[C@H](NC(=O)[C@@H]1Cc2cn(nn2)C[C@H](NC(=O)[C@@H](N)CCCCN)C(=O)N[C@@H](Cc2c[nH]c3ccccc23)C(=O)N[C@H](Cc2ccccc2)C(=O)N[C@@H](CCCNC(=N)N)C(=O)N[C@@H](Cc2cnc[nH]2)C(=O)N1)C(=O)O
Emax [9]: 28%
EC50 [1]: > 3000 nM
EC50 [2]: > 3000 nM
EC50 [3]: > 3000 nM
Emax [4]: 0%
Emax [10]: 48%
Emax [5]: 0%
EC50 [6]: > 3000 nM

CSCC[C@H](NC(=O)[C@@H]1Cc2cn(nn2)C[C@H](NC(=O)[C@@H](N)CCCCN)C(=O)N[C@@H](Cc2cnc[nH]2)C(=O)N[C@H](Cc2ccccc2)C(=O)N[C@@H](CCCNC(=N)N)C(=O)N[C@@H](C)C(=O)N1)C(=O)O
Emax [9]: 16%
EC50 [1]: 809 to 3000 nM
EC50 [2]: > 3000 nM
EC50 [3]: 1910 to 3000 nM
Emax [4]: 17%
Emax [10]: 19%
Emax [5]: 18%
EC50 [6]: > 3000 nM

CSCC[C@H](NC(=O)[C@@H]1Cc2cn(nn2)[C@@H](CCCNC(=N)N)C(=O)N[C@@H](Cc2cnc[nH]2)C(=O)N[C@H](Cc2ccccc2)C(=O)N[C@@H](CCCNC(=N)N)C(=O)N[C@@H](Cc2c[nH]c3ccccc23)C(=O)N1)C(=O)O
Emax [7]: 106%
EC50 [1]: 916 nM
EC50 [2]: 3.2 nM
EC50 [3]: 160 nM
Emax [8]: 112%
EC50 [6]: 9.6 nM

CSCC[C@H](NC(=O)[C@@H]1Cc2cn(nn2)CCC[C@H](N)C(=O)N[C@@H](Cc2cnc[nH]2)C(=O)N[C@H](Cc2ccccc2)C(=O)N[C@@H](CCCNC(=N)N)C(=O)N[C@@H](Cc2c[nH]c3ccccc23)C(=O)N1)C(=O)O
EC50 [1]: > 3000 nM
EC50 [2]: 185 nM
EC50 [3]: > 3000 nM
Emax [4]: 16%
Emax [5]: 3%
EC50 [6]: 720 nM

C[C@H](NC(=O)[C@@H]1Cc2cn(nn2)C[C@H](NC(=O)[C@@H](N)CCCCN)C(=O)N[C@@H](Cc2cnc[nH]2)C(=O)N[C@H](Cc2ccccc2)C(=O)N[C@@H](CCCNC(=N)N)C(=O)N[C@@H](Cc2c[nH]c3ccccc23)C(=O)N1)C(=O)O
Emax [7]: 126%
EC50 [1]: 635 nM
EC50 [2]: 2.3 nM
EC50 [3]: 162 nM
Emax [8]: 107%
EC50 [6]: 17.9 nM

CSCC[C@H](NC(=O)[C@@H]1Cc2cn(nn2)C[C@H](NC(=O)[C@@H](N)CCCCN)C(=O)N[C@@H](Cc2cnc[nH]2)C(=O)N[C@H](Cc2ccccc2)C(=O)N[C@@H](C)C(=O)N[C@@H](Cc2c[nH]c3ccccc23)C(=O)N1)C(=O)O
EC50 [1]: > 3000 nM
EC50 [2]: 258 nM
EC50 [3]: > 3000 nM
Emax [4]: 10%
Emax [5]: 5%
EC50 [6]: 684 nM

CSCC[C@H](NC(=O)[C@@H]1Cc2cn(nn2)C[C@H](NC(=O)[C@@H](N)CCCCN)C(=O)N[C@@H](Cc2cnc[nH]2)C(=O)N[C@@H](Cc2ccccc2)C(=O)N[C@@H](CCCNC(=N)N)C(=O)N[C@@H](Cc2c[nH]c3ccccc23)C(=O)N1)C(=O)O
EC50 [1]: > 3000 nM
EC50 [2]: 678 nM
EC50 [3]: > 3000 nM
Emax [4]: 32%
Emax [5]: 1%
EC50 [6]: 792 nM

CSCC[C@H](NC(=O)[C@@H]1Cc2cn(nn2)C[C@H](NC(=O)[C@@H](N)CCCCN)C(=O)N[C@@H](C)C(=O)N[C@H](Cc2ccccc2)C(=O)N[C@@H](CCCNC(=N)N)C(=O)N[C@@H](Cc2c[nH]c3ccccc23)C(=O)N1)C(=O)O
Emax [7]: 130%
EC50 [1]: 375 nM
EC50 [2]: 2.8 nM
EC50 [3]: 633 nM
Emax [8]: 104%
EC50 [6]: 28.8 nM

CSCC[C@H](NC(=O)[C@@H]1Cc2cn(nn2)C[C@H](NC(=O)[C@@H](N)CCCCN)C(=O)N[C@@H](Cc2cnc[nH]2)C(=O)N[C@H](Cc2ccccc2)C(=O)N[C@@H](CCCNC(=N)N)C(=O)N[C@@H](Cc2csc3ccccc23)C(=O)N1)C(=O)O
EC50 [1]: > 3000 nM
EC50 [2]: 7.6 nM
EC50 [3]: 821 nM
Emax [8]: 96%
Emax [5]: 59%
EC50 [6]: 63.7 nM

CSCC[C@H](NC(=O)[C@@H]1Cc2cn(nn2)C[C@H](NC(=O)[C@@H](N)CCCCN)C(=O)N[C@@H](Cc2cnc[nH]2)C(=O)N[C@H](Cc2ccccc2)C(=O)N[C@@H](CCCCN)C(=O)N[C@@H](Cc2c[nH]c3ccccc23)C(=O)N1)C(=O)O
EC50 [1]: > 3000 nM
EC50 [2]: 12.7 nM
EC50 [3]: > 3000 nM
Emax [4]: 40%
Emax [5]: 13%
EC50 [6]: 124 nM

CSCC[C@H](NC(=O)[C@@H]1Cc2cn(nn2)C[C@H](NC(=O)[C@@H](N)CCCCN)C(=O)N[C@@H](Cc2cnc[nH]2)C(=O)N[C@H](Cc2ccccc2)C(=O)N[C@@H](CCCNC(=N)N)C(=O)N[C@@H](Cc2c[nH]c3ccccc23)C(=O)N1)C(=O)O
Emax [7]: 120%
EC50 [1]: 299 nM
EC50 [2]: 1.8 nM
EC50 [3]: 123 nM
Emax [8]: 105%
Ratio EC50 [11]: 70
EC50 [6]: 9.2 nM

CSCC[C@H](NC(=O)[C@@H]1Cc2cn(nn2)C[C@H](NC(=O)[C@@H](N)CCCCN)C(=O)N[C@@H](Cc2cnc[nH]2)C(=O)N[C@H](Cc2ccccc2)C(=O)N[C@@H](CCCN)C(=O)N[C@@H](Cc2c[nH]c3ccccc23)C(=O)N1)C(=O)O
EC50 [1]: > 3000 nM
EC50 [2]: 318 nM
EC50 [3]: > 3000 nM
Emax [4]: 12%
Emax [5]: 9%
EC50 [6]: 730 nM

— ChEMBL document CHEMBL4028868, “Click-Chemistry-Mediated Synthesis of Selective Melanocortin Receptor 4 Agonists” (J Med Chem, 2017)
